# Assay outcomes deposited in PubChem BioAssay by several laboratories.
# ABHD5 PLIN5 PPI: blocks binding of human ABHD5 to perilipin-5 | Q00G26+Q8WTS1 | Split G. princeps luciferase complementation, luminescence, 4 h | inhibition, % at 4 µM | 0.78% of 360,000 active | AID 602281;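 active = inhibition above the mean inhibition across every tested compound plus 3 SD, cut at about 22% in these data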;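 also: 0% = DMSO only wells and the 100% control is not disclosed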
# XBP1 UPR activ: activators of adaptive arm of unfolded protein response (XBP1) | activation, % at 20 µM | 0.33% of 330,000 active | AID 463104 | CHO-XBP1 luciferase reporter, IRE1-XBP1 UPR activation, luminescence; percent of tunicamycin response, DMSO as zero;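 active = versus positive control, 20 µM dose yields 30% or more activation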;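 also: 100% = tunicamycin at 10 µg/mL and 0% = DMSO only wells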
#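 Material: CHO-XBP1 cells stably carrying IRE1-XBP1-driven luciferase reporter / Amount: 1000 cells per well / Compound: 20 µM, 1% DMSO / Times: 6 h treatment, 37 °C / Detection: luciferase luminescence / Measure: % activation of reporter signal versus tunicamycin and DMSO controls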
# Exocytosis inh: blocks lytic granule exocytosis. TALL-104 LAMP-1 surface exposure, flow cytometry; cells stimulated with thapsigargin and PMA. inhibition, % at 10 µM. 0.66% of 360,000 active. AID 651702;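 active = inhibition above about 55%, limit read from the data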
# CHOP UPR activ: apoptotic UPR (CHOP) activation; AID 449763; 0.34% of 330,000 active; CHO-CHOP luciferase reporter, luminescence; percent of tunicamycin response over DMSO baseline; activation, % at 10 µM;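 active = at 10 µM dose, activation of 40% or more, normalized to positive control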;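 also: 100% = tunicamycin at 10 µg/mL and 0% = DMSO alone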
#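 Assay system: CHO-CHOP cells, stable luciferase reporter of PERK-eIF2a-CHOP signalling / Buffer or medium: F12 plus 10% serum / Compound dosing: one dose, 10 µM in 0.5% DMSO / Times: 6 h compound treatment, 37 °C / Technique: luciferase luminescence / Read-out: % reporter activation, DMSO baseline versus tunicamycin full activation / Benchmarks: tunicamycin and DMSO controls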
# Mdm2-MdmX inh: human Mdm2/MdmX binding inhibition | O15151+Q00987 | SaOS-2 split-luciferase Mdm2/MdmX complementation, luminescence | inhibition, % at 8 µM | 3% of 330,000 active | AID 485346;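 active = inhibition of at least 50% at 8 µM in the primary screen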
# Mdm2 MdmX conf: human Mdm2/MdmX binding inhibition, confirmed | shares compounds with Mdm2-MdmX inh | luminescent assay | inhibition, % at 8 µM | 55% of 10,000 active; in the data active = inhibition above about 40%
# FLuc counter: full-length luciferase inhibition in Mdm2/MdmX counter-screen | shares compounds with Mdm2-MdmX inh | SaOS-2 full-length luciferase counterscreen, luminescence | inhibition, % at 8 µM | 77% of 6,200 active | AID 504607;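 active = mean inhibition at 8 µM reaching about 37%, which flags the compound as non-specific, limit read from the data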;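 also: p53-null SaOS-2 cells with luciferase driven by a doxycycline-inducible promoter; compound on cells about two nights before reading with doxycycline added after day one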
# * = called active by the depositor; / = no result given; ! = not confirmed by another sample. Shown are actives, neighbours in structure and some others; about 4% of the full set was active somewhere.
SMILES,ABHD5 PLIN5 PPI,XBP1 UPR activ,Exocytosis inh,CHOP UPR activ,Mdm2-MdmX inh,Mdm2 MdmX conf,FLuc counter
COC(=O)c1cnc(Oc2ccc(NC(=O)NC(=O)c3c(F)cccc3F)cc2)cc1C(F)(F)F,-5.0,-1.6,-3.8,-1.0,12.7,/,/
COc1ccccc1N(O)C1CC(=O)N(c2ccc(Br)cc2)C1=O (stereo not given),3.1,0.9,1.3,0.1,6.8,/,/
CCC1Oc2ccccc2N(CC(=O)NCCC2=CCCCC2)C1=O (stereo not given),0.2,0.9,-1.1,-1.8,59.6*,9.2,/
COc1cccc(OC)c1C(=O)NC(C)C12CC3CC(CC(C3)C1)C2 (stereo not given),-2.9,-1.7,-1.3,-0.8,7.8,/,/
Cc1ccc(C(=O)NNC(=O)c2ccncc2)cc1S(=O)(=O)N1CCOCC1,-1.5,-3.0,2.8,0.4,14.6,/,/
COc1cccc(/C=N/NC(=O)C(=O)Nc2ccccc2OC(F)(F)C(F)F)c1O,-2.0,-2.6,-2.7,-0.1,61.5*,74.8*,21.8
CN(c1ccccc1)S(=O)(=O)c1ccc(Cl)nc1,-1.4,0.0,-3.0,-1.5,14.5,/,/
CCOC(=O)C1=C(c2ccccc2)N=c2s/c(=C\c3cccc(O)c3)c(=O)n2C1c1cccs1 (stereo not given),-26.0,5.7,9.3,5.0,77.7*,29.2,/
CCOC(=O)c1c(NC(=O)COc2ccccc2C#N)sc2c1CC(C)(C)NC2(C)C,4.0,-0.4,56.6*,2.5,50.9*,15.3,/
CCOc1cc(/C=C2/C(=O)ON=C2C)ccc1OCc1ccc(F)cc1,3.9,18.1,6.4,23.9,29.8,/,/
COc1ccc(C(=O)O/N=C(\N)c2ccccn2)cc1,-5.9,-12.3,-7.5,-9.2,96.7*,93.7*,24.2
O=C(COC(=O)c1cccc(F)c1)NCCC1=CCCCC1,-3.0,-0.8,-1.0,0.5,-7.3,/,/
Cc1ccc(NC(=O)c2cc3c(=O)oc4ccccc4c3s2)nc1,13.7,0.6,-1.9,1.0,63.3*,-0.8,/
COc1ccc(-c2nn(-c3ccccc3)cc2/C=C/C(=O)OCC(=O)Nc2ccc(C#N)cc2)cc1,2.4,0.1,-1.2,3.4,25.2,/,/
CCN(CC)S(=O)(=O)c1ccc(Oc2ccc(S(=O)(=O)N(CC)CC)cc2)cc1,0.1,-3.6,-6.8,5.0,27.2,/,/
CC1=C(C#N)C(c2cccnc2)C2=C(CC(C)(C)CC2=O)N1 (stereo not given),5.2,-6.1,0.0,0.5,6.2,/,/
CC(=O)Nc1ccc(NC(=O)CSc2ncc(C(=O)Nc3ccc(Cl)cc3)c(=O)n2C)cc1,-2.3,-1.7,9.0,5.0,-2.8,/,/
Cc1ccc(CN2C(=O)c3ccccc3Sc3ccc(C(=O)NCCN4CCOCC4)cc32)cc1,5.0,0.4,1.3,1.5,51.7*,53.6*,69.4*
CN(C)c1ccc(CN(C(=O)c2ccccc2Br)C2CCS(=O)(=O)C2)cc1 (stereo not given),-2.3,-2.1,-0.7,0.2,6.6,/,/
CC(=O)c1c(C)[nH]c(C(=O)OCC(=O)Nc2cc(C)on2)c1C,-7.4,1.1,-5.8,0.3,26.5,/,/
CCOC(=O)NC(=O)/C(C#N)=N\Nc1cccc(Cl)c1,-7.7,0.0,8.4,0.3,58.6*,63.6*,57.9*
Cc1sc(NC(=O)Cn2[nH]c(=O)c3ccccc3c2=O)nc1-c1ccccc1,9.2,-2.4,0.8,2.2,55.9*,8.2,/
CCCCCCc1cc2cc(C(=O)Nc3cccc(OC)c3)c(=O)oc2cc1O,4.1,10.5,2.4,4.2,94.6*,4.5,/
Cc1ccccc1NC(=O)CNC(=O)N1CC(=O)Nc2ccccc21,4.3,/,-3.4,/,/,/,/
COc1ccc(-c2c(-c3ccccc3OC)sc3ccccc23)cc1OC,2.1,4.9,1.9,0.2,16.6,/,/
SMILES,ABHD5 PLIN5 PPI,XBP1 UPR activ,Exocytosis inh,CHOP UPR activ,Mdm2-MdmX inh,Mdm2 MdmX conf,FLuc counter
O=C(c1cccnc1)C1CCCN(Cc2nc(Cc3ccccc3F)no2)C1 (stereo not given),2.8,-1.7,1.7,0.4,3.9,/,/
COC1(OC)C(/C=C/c2ccc(Cl)cc2)C(C#N)(C#N)C1(OC)OC (stereo not given),16.2,-5.4,3.4,1.3,88.2*,56.6*,22.6
Cc1ccc(/C=N/NC(=O)c2cc(-c3ccc(C)o3)[nH]n2)cc1,2.6,2.0,4.8,0.3,50.1*,54.4*,50.3*
O=C(CN1C(=O)c2ccccc2S1(=O)=O)c1ccc2c(c1)OCCO2,7.8,-11.0,-0.1,-10.2,98.4*,99.2*,56.2*
O=C(N/N=C/c1ccc([N+](=O)[O-])s1)c1cccc(Br)c1,-5.2,1.0,1.3,-1.6,76.8*,68.1*,37.5*
CC(C)CN(C#N)c1nc(N2CCOCC2)nc(N2CCOCC2)n1,2.3,-1.0,-0.7,-1.5,50.7*,38.4,69.7*
O=C(CNC(=O)c1cccc(F)c1)N/N=C/c1cc(Br)ccc1OC(=O)/C=C/c1ccco1,-1.8,/,13.3,/,/,/,/
O=C(Nc1cccc(/C=C/c2ccccn2)c1)c1ccc(-n2cncn2)c([N+](=O)[O-])c1,-4.0,1.0,-2.9,3.7,62.0*,37.9,/
O=C(c1cc(C(=O)NCCc2ccccc2)c(=O)n(CCc2ccccc2)c1)c1cc(Cl)ccc1O,-2.2,6.1,4.9,6.6,73.8*,53.7*,61.3*
O=c1cc(-c2ccc(O)c(O)c2)oc2ccc3ccccc3c12,1.7,10.3,-2.9,30.2,54.6*,74.5*,130.8*
COc1ccc(C(=O)NCCOc2cccc(OC)c2)cc1,1.7,0.2,-1.8,0.7,-15.6,/,/
CCCCCCc1cc2cc(C(N)=O)c(=N)oc2cc1O,/,1.3,/,2.9,8.3,/,/
COCCN1Cc2cccc(C(=O)Nc3cccc(-c4nc5ccccc5[nH]4)c3)c2C1=O,2.8,13.2,14.4,2.3,55.1*,50.5*,90.3*
CCc1ccc(NCCC(=O)c2ccc(Cl)cc2)cc1,3.2,4.6,6.1,0.6,-22.2,/,/
CCOC(=O)c1c(NC(=O)C2COc3ccccc3O2)sc2c1CC(C)(C)NC2(C)C (stereo not given),12.2,1.3,8.7,3.7,83.5*,52.3*,61.1*
O=C(Nc1ccc(OCC(F)(F)C(F)F)c(C(F)(F)F)c1)c1ccc(Cl)cc1,-23.4,2.5,12.6,12.0,92.2*,84.6*,34.0
Cc1c(O)ccc(C(=O)CN2CCN(c3ccccc3F)CC2)c1O,-7.0,5.6,0.6,-0.7,14.9,/,/
COc1ccc(C(NC(=O)c2ccco2)c2ccc(OC)c(OC)c2)cc1 (stereo not given),3.6,-0.7,5.0,1.9,5.5,/,/
Cc1onc(-c2ccccc2Cl)c1C(=O)O/N=C(\N)c1cccc([N+](=O)[O-])c1,4.8,/,-23.3,/,/,/,/
Cc1occc1C(=O)O/N=C(\N)c1ccccc1,5.5,-6.4,11.4,-1.9,72.0*,-1.6,/
O=C(O)c1ccccc1SC1CC(=O)N(c2ccccc2)C1=O (stereo not given),14.4,-1.1,-0.7,3.3,-29.8,/,/
COc1ccc(S(=O)(=O)N(C)CC(=O)NCCN2CCOCC2)cc1C,3.6,0.9,9.8,1.3,20.3,/,/
